Biofilm kill mix – mixture kills Candida albicans biofilm cells; C. albicans biofilm persisters + clotrimazole, fluorescence viability; primary screen in compound mixtures of four per well; inhibition, % at 7.6 µM; actives 0.02% (n = 120,000); AID 1242;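 active means inhibition above 30.3% in the primary screen of four-compound pools, then above 30% when the compound was retested; inconclusive means passed the primary limit but could not be retested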;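 further: compounds exposed to preformed 24 h biofilms for 48 h; 0% = untreated biofilm control and 100% = clotrimazole plus chlorhexidine kill blank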
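Probe or stimulus – Clotrimazole 50 µg/mL co-treatment · System – C. albicans biofilms · Schedule – 24 h biofilm formation, then 48 h compound exposure, 37 °C · Evaluation – percent inhibition of biofilm viability · Technique – 2-h Alamar Blue fluorescence, 535/590 nm excitation/emission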
ROMK mod – modulates human ROMK potassium channel activity. actives 2% (n = 130,000). Tet-inducible ROMK, thallium flux fluorescence; actives lie on both sides. P48048. B-score at 10 µM;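 active means signal ratio slope over the read window, or its plate-corrected B-score, at least 3 SD from the plate mean, either direction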;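 further: B-score of the F/F0 ratio slope over 7 to 12 s after thallium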
Target sequence (P48048 whole entry, looked up): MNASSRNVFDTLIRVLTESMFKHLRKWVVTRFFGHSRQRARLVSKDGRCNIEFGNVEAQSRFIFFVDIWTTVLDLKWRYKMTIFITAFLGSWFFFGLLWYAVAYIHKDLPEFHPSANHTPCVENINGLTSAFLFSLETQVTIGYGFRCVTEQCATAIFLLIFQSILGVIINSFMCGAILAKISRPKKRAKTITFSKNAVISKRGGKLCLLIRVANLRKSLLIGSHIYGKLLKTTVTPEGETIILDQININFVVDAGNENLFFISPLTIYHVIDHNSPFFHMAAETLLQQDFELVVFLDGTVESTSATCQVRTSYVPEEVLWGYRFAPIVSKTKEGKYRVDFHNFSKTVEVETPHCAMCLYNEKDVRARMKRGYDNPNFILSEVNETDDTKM
ROMK retest – retested hit modulating human ROMK potassium channel. actives 54% (n = 3,000). ROMK thallium flux, fluorescence ratio; active compounds read low. normalized thallium flux (F/F0 slope) at 10 µM. shares compounds with ROMK mod. AID 1917;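 active means Flux at 10 µM at least 3 SD below or above vehicle control mean in one or both replicates; inconclusive means no clear call, values can overlap the other calls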
* = called active by the depositor; ? = inconclusive; / = no result given. Many of the other results were omitted from the sample, so hits are more common in it than they were.

SMILES	Biofilm kill mix	ROMK mod	ROMK retest
CC(=O)NC(CSC(CC(=O)c1ccco1)c1ccc(C)cc1)C(=O)O (configuration not stated)	6.3	-0.146	/
Cc1ccccc1NC(=O)c1ccc(NS(=O)(=O)c2cc(C(C)(C)C)cc(C)c2C)cc1	22.5	/	/
COc1ccc(OC)c(C(C)NC(=O)Nc2cccc(C(C)=O)c2)c1 (configuration not stated)	11.6	-0.0403	/
COc1ccc2c(c1)sc(=N)n2C	2.1	0.0106	/
C=CCN(C(=O)c1ccccn1)C(C(=O)NCc1ccccc1)c1ccccc1F (configuration not stated)	18.8	0.147	/
COc1ccc(C2=NOC(C(=O)NCc3ccccn3)C2)cc1OC (configuration not stated)	/	1.04	/
CCOC(=O)CSc1nc2c(sc(=S)n2-c2ccccc2OC)c(=O)n1Cc1ccco1	/	/	0.0486*
S=C1NC2CCCCC2N1 (configuration not stated)	22.3	0.196	/
CC1CCCCN1C(=O)CNCC1CCCO1 (configuration not stated)	11.5	/	/
CCOC(=O)c1nc(C)sc1-c1ccnn1S(=O)(=O)c1cccc(Cl)c1	8.6	/	/
CCN1CCN(Cc2c(O)ccc3c2O/C(=C\c2ccc(C)cc2)C3=O)CC1	4.6	-5.67*	0.0402*
Brc1cccc(-c2cnco2)c1	13.8	0.303	/
Cc1cc(C)nc(/N=C(\N)Nc2ccc(C(C)C)cc2)n1	5.1	/	/
CCC(C)(C)NC(=O)c1ccc(S(=O)(=O)N2CCCCCC2)cc1	14.0	-0.664	/
Nc1nc(NCc2ccco2)nc(N2CCCCCC2)c1[N+](=O)[O-]	12.2	/	0.0622*
COc1ccc(CCNC(=O)/C(C#N)=C2\N=C(NC(=O)c3ccco3)c3ccccc32)cc1	11.4	/	/
Cc1cc(C)n2nc(S(=O)(=O)NC(C)(C)C)nc2n1	10.5	-0.0128	/
COc1ccc(Cl)cc1NC(=O)CN1CCC(n2nnc3cc(C)ccc32)CC1	/	-0.861	/
N#CC1=C(N)C(C#N)(C#N)C(c2ccc[nH]2)C2CCCC=C12 (configuration not stated)	/	-6.47*	0.0534*
COC(Cc1n[nH]c(=S)n1-c1ccccc1)OC	/	/	0.0725
O=C(/C=C/c1cn(CC(O)CN2CCCCC2)c2ccccc12)c1ccccc1 (configuration not stated)	8.2	/	0.057*
Cc1cc(C)c2nc(NCCCNC(=S)NCCCN(C)C)c(C#N)cc2c1	12.5	-2.75	/
Cc1cccc(C)c1-n1cccc1/C=C1/C(=N)N2C(=NC1=O)SN=C2S(C)(=O)=O	19.5	-2.35	/
COc1cccc(/C=N/NC(=O)c2cc3c(OC)c(OC)ccc3[nH]2)c1OC	15.6	0.0798	/
NC(=O)c1c(NC(=O)C2CCCO2)sc2c1CCCC2 (configuration not stated)	5.6	/	/
SMILES	Biofilm kill mix	ROMK mod	ROMK retest
C=CCN1C(c2cccc(C(F)(F)F)c2)=CS/C1=C(/C#N)c1nnc(N2CCOCC2)n1-c1ccccc1	20.8	-4.6*	0.0467*
COc1ccc(OC)c(C2=C[N+](=O)C(C)(C)C(C)(C)N2[O-])c1	/	4.64*	0.0882
Cc1noc(/C=C/c2cccs2)c1S(=O)(=O)N1CCC(C(=O)NCCCN2CCC(C)CC2)CC1	11.6	-1.05	/
O=C(COC(=O)c1ccc[nH]c1=O)NC1CCCCC1	30.3	/	/
CCCCC(c1nnnn1C1CCCC1)N1CCN(C2CCCCC2)CC1 (configuration not stated)	/	-4.07*	0.0631*
Cc1ccnc(N2C(=O)CSC2c2ccc(Cl)cc2)c1 (configuration not stated)	7.1	-0.813	/
c1ccc(CSc2ncnc3sccc23)cc1	8.4	-0.15	/
CC(=O)NCC(=O)OC(C)C(=O)Nc1ccc(C(C)=O)cc1 (configuration not stated)	/	/	0.0745
CCOC(=O)C1=C(C)NC(C)=C(C(=O)OC)C1c1cccc([N+](=O)[O-])c1 (configuration not stated)	13.3	/	/
CCCCN=c1scc(-c2ccc3c(c2)NC(=O)CO3)n1N=C1CCCC1	/	-0.179	/
O=C(O)c1cc2c(s1)-c1ccccc1CC2	15.2	-0.312	/
c1ccc2c(-c3[nH]ncc3CNCCCn3ncc4ccccc43)cccc2c1	-0.6	-1.79*	?
Cc1cccc(NC(=O)C(CC(C)C)NC(=O)C2CCC(C)CC2)n1 (configuration not stated)	1.2	-0.594	/
O=Cc1ccc(OCC(=O)Nc2ccccc2C(F)(F)F)cc1	24.4	0.203	/
O=C(NCc1csc(-c2ccccc2)n1)c1cc(F)cc2c1OCOC2	23.6	/	/
C=CCN1C(c2ccc(Br)cc2)=CS/C1=C(/C#N)c1nnc(N2CCOCC2)n1-c1ccccc1	-1.8	-3.93*	0.0566*
CCn1c(/C=C/Nc2ccccc2)[n+](CC)c2cc(Cl)c(Cl)cc21	15.0	-3.87*	0.0443*
CCc1ccc(/C=C2\Oc3c(ccc(O)c3CN3CCN(C)CC3)C2=O)cc1	-5.2	-8.13*	0.0461*
O=C(COC(=O)CNS(=O)(=O)/C=C/c1ccccc1)Nc1cc(S(=O)(=O)N2CCCCC2)ccc1Cl	7.8	1.1	/
CC1=Nc2cc(C(=O)NCCCOC(C)C)ccc2Sc2ccccc21	11.8	2.9*	0.091
Nc1cc(S(=O)(=O)N2CCCCC2)ccc1Oc1ccc(Cl)cc1	19.5	-0.437	/
CC1(CC(=O)N/N=C/c2cc([N+](=O)[O-])c(O)cc2O)OCCO1	11.2	0.701	0.0809
CN(C)c1ccc(/C=C/C#N)cc1	3.0	0.593	/
CCCSc1cc(NCCOC(=O)CCC)c([N+](=O)[O-])c2nonc12	13.6	/	/
Cc1nc2cc(F)ccc2n1C1CCN(S(=O)(=O)c2ccccc2)CC1	/	-6.13*	?
SMILES	Biofilm kill mix	ROMK mod	ROMK retest
COc1ccc2c(c1)[nH]c1c(N3CCSCC3)ncnc12	9.7	/	?
CCCCc1ccc(N/C(N)=N/c2nc(C)cc(C)n2)cc1	12.5	/	0.0566*
Nc1nc(NCc2ccco2)nc(N2CCCC2)c1[N+](=O)[O-]	-5.2	/	/
N#C/C(=C\c1ccccc1)C(=O)NC(=O)Oc1ccccc1	/	0.00198	/
Nc1c(-c2ccccc2)nc(Cl)nc1-c1ccccc1	/	-0.983	/
CCc1ccccc1N1C[C@@]23C=C[C@@H](O2)C(C(=O)OCC(C)C)[C@H]3C1=O (some centres not stated)	/	0.00273	/
Cc1cccc(NC(=O)c2sc(Cl)nc2C)c1C	9.5	/	/
CCC(C(=O)NC1CCCC1)N(Cc1ccc2c(c1)OCO2)C(=O)c1snc(C(N)=O)c1N (configuration not stated)	/	0.0212	/
CCC(=O)Nc1ccc2c(c1)nc1n2CCN(C2CCCCC2)C1	14.8	0.731	/
CC(C)(C)c1ccc(N2C(=N)SCC2=O)cc1	10.9	-9.34*	0.0415*
CC(C)CC(C(=O)NC1CCCC1)N(Cc1ccc2c(c1)OCO2)C(=O)c1snc(C(N)=O)c1N (configuration not stated)	14.1	-0.675	/
Cc1cc(C)cc(NC(=O)Cn2c(-c3ccccc3Cl)nc3ccccc32)c1	20.8	/	/
COc1ccc(NS(=O)(=O)c2cc(NC(=O)/C=C/c3ccccc3OC)ccc2N2CCCCC2)cc1	17.8	0.081	/
CCCCCCCCCCn1ccc(=N)cc1	18.3	-3.62*	?
O=C(NC(Nc1nc2ccc([N+](=O)[O-])cc2s1)(C(F)(F)F)C(F)(F)F)c1ccccc1Cl	21.2	/	?
Cc1nnc(Sc2cc(NCCCO)c([N+](=O)[O-])c3nonc23)s1	17.1	0.227	/
CCOC(=O)Nc1ccc(S(=O)(=O)Nc2nc(C)cc(C)n2)cc1	/	2.42*	0.0802
O=C(CN1C(=O)c2ccccc2C1=O)Nc1ccc(S(=O)(=O)N2CCOCC2)cc1	12.5	1.2	/
CCOP1(=O)OCC2OC(n3cnc4c(N)ncnc43)C(O)C2O1 (configuration not stated)	15.9	-0.13	/
O=C(CC1SC(=O)NC1=O)Oc1ccc(/C=N/NC(=O)c2ccccc2O)cc1 (configuration not stated)	7.0	-0.114	/
CCC(C)Sc1nc2c(c(=O)[nH]c(=O)n2C)n1CC(O)COc1ccccc1C (configuration not stated)	3.3	-3.47*	0.0663*

Source: PubChem (several laboratories)
